From ChEMBL document CHEMBL4152267, “Structure-based design of novel quinoxaline-2-carboxylic acids and analogues as Pim-1 inhibitors” (Eur J Med Chem, 2018)
Counter-ions that a name gives are not always drawn.

Tests used:
[1] = target: Serine/threonine-protein kinase pim-1 (Homo sapiens, UniProt P11309); assay: Inhibition of recombinant human Pim1 expressed in bacterial expression system using histone H1 as substrate after 30 mins by ADP-Glo reagent based luminescence assay
Outline: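 Recombinant human Pim-1 (bacterially expressed) with histone H1 at 0.8 µg/µL, 10 µM ATP, in 40 mM Tris pH 7.5, 20 mM MgCl₂ and 0.1 mg/mL BSA, for 30 min at 30 °C. ADP-Glo reagent stops the reaction (50 min, rt), then detection reagent is added (1 h, rt) and luminescence is read.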

[2] = target: Dual specificity tyrosine-phosphorylation-regulated kinase 1A (Rattus norvegicus, UniProt Q63470)
CDK2/Cyclin A2 = CDK2/Cyclin A2 (Homo sapiens, UniProt P24941); assay: Inhibition of human CDK2/CyclinA using histone H1 as substrate after 30 mins by ADP-Glo reagent based luminescence assay; type: protein-complex assay
CDK9/cyclin T1 = CDK9/cyclin T1 (Homo sapiens, UniProt P50750); assay: Inhibition of recombinant human CDK9/CyclinT expressed in baculovirus infected Sf9 insect cells using YSPTSPSYSPTSPSYSPTSPSKKKK as substrate after 30 mins by ADP-Glo reagent based luminescence assay
[3] = target: T1, Serine/threonine-protein kinase haspin (Homo sapiens, UniProt Q8TF76); assay: Inhibition of recombinant human haspin kinase domain (470 to 798 residues) expressed in bacterial expression system using histone H3 peptide as substrate after 30 mins by ADP-Glo reagent based luminescence assay
T1 sequence (Q8TF76 whole entry): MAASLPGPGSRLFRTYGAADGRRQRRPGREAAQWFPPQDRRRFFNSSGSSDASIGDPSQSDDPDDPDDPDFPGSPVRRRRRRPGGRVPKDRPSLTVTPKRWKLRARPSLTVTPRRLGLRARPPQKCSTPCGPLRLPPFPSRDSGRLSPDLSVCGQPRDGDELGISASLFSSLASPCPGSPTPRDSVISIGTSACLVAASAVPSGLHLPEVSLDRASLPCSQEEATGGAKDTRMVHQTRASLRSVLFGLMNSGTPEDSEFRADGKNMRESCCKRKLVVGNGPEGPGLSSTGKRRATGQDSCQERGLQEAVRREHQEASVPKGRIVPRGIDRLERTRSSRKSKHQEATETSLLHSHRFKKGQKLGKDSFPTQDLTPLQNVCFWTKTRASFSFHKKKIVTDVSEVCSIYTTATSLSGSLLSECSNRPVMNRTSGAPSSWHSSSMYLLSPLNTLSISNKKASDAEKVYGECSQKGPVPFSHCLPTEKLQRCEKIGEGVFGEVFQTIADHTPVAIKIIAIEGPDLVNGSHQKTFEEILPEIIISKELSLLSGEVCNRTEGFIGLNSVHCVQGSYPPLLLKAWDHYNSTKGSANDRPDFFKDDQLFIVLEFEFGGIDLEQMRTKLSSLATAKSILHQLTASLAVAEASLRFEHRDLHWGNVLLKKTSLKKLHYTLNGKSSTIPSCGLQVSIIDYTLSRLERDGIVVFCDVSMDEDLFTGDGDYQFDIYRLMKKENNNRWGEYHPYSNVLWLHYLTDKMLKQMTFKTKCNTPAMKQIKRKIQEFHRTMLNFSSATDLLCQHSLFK

[4] = target: Dual specificity protein kinase CLK1 (Mus musculus, UniProt P22518)
[5] = target: Glycogen synthase kinase-3 (Sus scrofa, UniProt B2LUN4+I6LNT8)
KU812 cell line = assay: Cytotoxicity against human KU812 cells assessed as reduction in cell viability after 48 hrs by MTT assay; type: functional, cell-based; conditions: KU812, 48 h

Sequence of Serine/threonine-protein kinase pim-1 (P11309 whole entry): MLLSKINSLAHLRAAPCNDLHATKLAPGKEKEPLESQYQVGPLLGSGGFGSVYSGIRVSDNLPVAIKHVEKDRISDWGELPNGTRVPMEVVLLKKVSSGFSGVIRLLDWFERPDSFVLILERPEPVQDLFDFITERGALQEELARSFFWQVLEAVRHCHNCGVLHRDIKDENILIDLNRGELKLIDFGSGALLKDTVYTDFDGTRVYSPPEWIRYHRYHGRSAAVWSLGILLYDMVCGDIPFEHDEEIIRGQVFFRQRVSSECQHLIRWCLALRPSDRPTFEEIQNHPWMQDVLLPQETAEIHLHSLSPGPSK
Sequence of CDK9/cyclin T1 (O60563 whole entry, the tested form may be a part): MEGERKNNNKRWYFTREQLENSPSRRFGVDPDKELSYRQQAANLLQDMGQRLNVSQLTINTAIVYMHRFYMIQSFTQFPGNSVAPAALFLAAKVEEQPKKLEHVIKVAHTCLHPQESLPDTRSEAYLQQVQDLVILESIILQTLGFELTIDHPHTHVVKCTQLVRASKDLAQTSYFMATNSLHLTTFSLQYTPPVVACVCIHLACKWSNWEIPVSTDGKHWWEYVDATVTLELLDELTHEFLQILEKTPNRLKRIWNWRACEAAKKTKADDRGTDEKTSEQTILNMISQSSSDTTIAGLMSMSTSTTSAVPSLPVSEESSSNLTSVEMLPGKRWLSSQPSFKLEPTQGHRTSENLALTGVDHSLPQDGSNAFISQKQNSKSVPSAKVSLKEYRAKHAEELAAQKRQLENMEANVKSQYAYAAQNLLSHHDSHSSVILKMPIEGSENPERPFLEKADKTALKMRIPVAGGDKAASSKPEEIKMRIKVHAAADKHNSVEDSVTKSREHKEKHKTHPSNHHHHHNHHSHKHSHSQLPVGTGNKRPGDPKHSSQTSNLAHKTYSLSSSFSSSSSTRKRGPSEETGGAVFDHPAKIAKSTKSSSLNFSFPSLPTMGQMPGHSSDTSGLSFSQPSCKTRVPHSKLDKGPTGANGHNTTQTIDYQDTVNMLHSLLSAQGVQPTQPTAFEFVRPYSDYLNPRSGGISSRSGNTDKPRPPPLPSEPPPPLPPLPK
Sequence of CDK9/cyclin T1 (P50750 whole entry, the tested form may be a part): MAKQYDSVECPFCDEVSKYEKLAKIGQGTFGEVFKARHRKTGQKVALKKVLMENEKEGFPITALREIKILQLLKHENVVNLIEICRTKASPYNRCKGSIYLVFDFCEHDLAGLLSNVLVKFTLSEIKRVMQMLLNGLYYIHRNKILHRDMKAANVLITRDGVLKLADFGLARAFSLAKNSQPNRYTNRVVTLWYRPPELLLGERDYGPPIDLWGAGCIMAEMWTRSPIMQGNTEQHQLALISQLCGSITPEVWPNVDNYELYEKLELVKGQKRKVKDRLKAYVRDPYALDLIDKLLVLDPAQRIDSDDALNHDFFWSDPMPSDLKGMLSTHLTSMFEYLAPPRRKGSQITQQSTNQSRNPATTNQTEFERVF
Sequence of Dual specificity protein kinase CLK1 (P22518 whole entry): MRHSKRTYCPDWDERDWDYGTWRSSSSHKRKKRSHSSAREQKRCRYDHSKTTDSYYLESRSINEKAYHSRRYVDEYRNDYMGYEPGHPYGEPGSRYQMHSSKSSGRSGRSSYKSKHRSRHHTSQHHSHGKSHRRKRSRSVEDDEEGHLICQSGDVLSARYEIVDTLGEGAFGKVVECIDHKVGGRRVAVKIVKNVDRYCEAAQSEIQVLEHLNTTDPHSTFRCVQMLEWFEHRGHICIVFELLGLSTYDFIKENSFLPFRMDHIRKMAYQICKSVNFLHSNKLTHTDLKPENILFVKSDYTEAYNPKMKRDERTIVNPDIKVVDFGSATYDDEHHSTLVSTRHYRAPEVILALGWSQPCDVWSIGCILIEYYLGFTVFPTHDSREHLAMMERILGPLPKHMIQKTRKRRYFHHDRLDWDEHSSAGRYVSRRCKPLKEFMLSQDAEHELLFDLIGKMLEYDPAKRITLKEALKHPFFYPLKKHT

Row | Compound | IC50 [1] | IC50 [2] | IC50 (CDK2/Cyclin A2) | IC50 (CDK9/cyclin T1) | IC50 [3] | IC50 [4] | IC50 [5] | EC50 (KU812 cell line)
1 | Nc1ccc(Nc2nc3ccccc3nc2C(=O)O)cc1 | > 10 µM |  |  |  |  |  |  | 
2 | O=C(O)c1nc2ccccc2nc1Nc1ccc(O)cc1 | 0.29 µM | 0.098 µM | > 10 µM | > 10 µM | > 10 µM | > 10 µM | > 10 µM | 41.7 µM
3 | O=C(O)c1nc2ccccc2nc1Nc1ccccc1O | 0.76 µM | 0.74 µM | > 10 µM | > 10 µM | > 10 µM | > 10 µM | > 10 µM | 178 µM
4 | O=C(O)c1nc2ccccc2nc1Nc1ccc2[nH]ccc2c1 | > 10 µM |  |  |  |  |  |  | 
5 | CN1CCC(c2ccc(Nc3nc4ccccc4nc3C(=O)O)cc2)CC1 | > 10 µM |  |  |  |  |  |  | 
6 | O=C(O)c1nc2ccccc2nc1Nc1cccc(N2CCOCC2)c1 | 1.01 µM | > 10 µM | > 10 µM | > 10 µM | > 10 µM | > 10 µM | > 10 µM | 57.3 µM
7 | Nc1cccc(Nc2nc3ccccc3nc2C(=O)[O-])c1.[K+] | 2.8 µM | 1.67 µM | > 10 µM | > 10 µM | > 10 µM | > 10 µM | > 10 µM | 63.8 µM
8 | O=C(O)c1nc2ccccc2nc1Nc1cccc(O)c1 |  |  | > 10 µM | > 10 µM | > 10 µM | > 10 µM | > 10 µM | 38.9 µM
9 | Cc1ccc(NC(=O)c2ccc(CN3CCN(C)CC3)cc2)cc1Nc1nccc(-c2cccnc2)n1 [IMATINIB MESYLATE] |  |  |  |  |  |  |  | 0.6 µM

More lines, main results first:

Row | IC50 [1] | Compound | IC50 [2] | IC50 (CDK2/Cyclin A2) | IC50 (CDK9/cyclin T1) | IC50 [3] | IC50 [4] | IC50 [5] | EC50 (KU812 cell line)
10 | > 10 µM | CCOC(=O)c1nc2ccccc2nc1Nc1ccc(C2CCN(C)CC2)cc1 |  |  |  |  |  |  | 
11 | > 10 µM | NC(=O)c1nc2ccccc2nc1Nc1cccc(N2CCOCC2)c1 |  |  |  |  |  |  | 
12 | > 10 µM | CCOC(=O)c1nc2ccccc2nc1Nc1cccc(N2CCOCC2)c1 |  |  |  |  |  |  | 
13 | > 10 µM | CCOC(=O)c1nc2ccccc2nc1Nc1cccc(O)c1 |  |  |  |  |  |  | 
14 | > 10 µM | CCOC(=O)c1nc2ccccc2nc1Nc1cccc(N)c1 |  |  |  |  |  |  | 
15 | > 10 µM | CCOC(=O)c1nc2ccccc2nc1Nc1ccc(N)cc1 |  |  |  |  |  |  | 
16 | > 10 µM | CCOC(=O)c1nc2ccccc2nc1Nc1ccc(O)cc1 |  |  |  |  |  |  | 
17 | > 10 µM | CCOC(=O)c1nc2ccccc2nc1Nc1ccc2[nH]ccc2c1 |  |  |  |  |  |  | 
18 | > 10 µM | CCOC(=O)c1nc2ccccc2nc1Nc1ccccc1O |  |  |  |  |  |  | 
